Screening data deposited in PubChem by several laboratories.
SMARCA2 act: activators of SMARCA2 function | MG213 cells, MMTV-luciferase reporter, dexamethasone, overnight | activation, % at 9.1 µM | hit rate 1% among 370,000; in the data active = activation above about 7.8%
H9c2 TAG inh: triacylglycerol accumulation inhibition. H9c2 cells, Nile Red lipid (TAG) fluorescence; cells loaded with 200 µM oleic acid. inhibition, % at 12.5 µM. hit rate 0.66% among 230,000. AID 651582;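 active = pattern-corrected inhibition of lipid staining of at least 50% with the nuclear-stain viability signal not falling by more than 50%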
AHR activator: human AHR activation | AHR-responsive luciferase reporter cells, luminescence | activation, % at 5 µM | AID 2796 | hit rate 2.5% among 320,000; in the data active = activation above about 47%
Target sequence (P35869 whole entry, looked up): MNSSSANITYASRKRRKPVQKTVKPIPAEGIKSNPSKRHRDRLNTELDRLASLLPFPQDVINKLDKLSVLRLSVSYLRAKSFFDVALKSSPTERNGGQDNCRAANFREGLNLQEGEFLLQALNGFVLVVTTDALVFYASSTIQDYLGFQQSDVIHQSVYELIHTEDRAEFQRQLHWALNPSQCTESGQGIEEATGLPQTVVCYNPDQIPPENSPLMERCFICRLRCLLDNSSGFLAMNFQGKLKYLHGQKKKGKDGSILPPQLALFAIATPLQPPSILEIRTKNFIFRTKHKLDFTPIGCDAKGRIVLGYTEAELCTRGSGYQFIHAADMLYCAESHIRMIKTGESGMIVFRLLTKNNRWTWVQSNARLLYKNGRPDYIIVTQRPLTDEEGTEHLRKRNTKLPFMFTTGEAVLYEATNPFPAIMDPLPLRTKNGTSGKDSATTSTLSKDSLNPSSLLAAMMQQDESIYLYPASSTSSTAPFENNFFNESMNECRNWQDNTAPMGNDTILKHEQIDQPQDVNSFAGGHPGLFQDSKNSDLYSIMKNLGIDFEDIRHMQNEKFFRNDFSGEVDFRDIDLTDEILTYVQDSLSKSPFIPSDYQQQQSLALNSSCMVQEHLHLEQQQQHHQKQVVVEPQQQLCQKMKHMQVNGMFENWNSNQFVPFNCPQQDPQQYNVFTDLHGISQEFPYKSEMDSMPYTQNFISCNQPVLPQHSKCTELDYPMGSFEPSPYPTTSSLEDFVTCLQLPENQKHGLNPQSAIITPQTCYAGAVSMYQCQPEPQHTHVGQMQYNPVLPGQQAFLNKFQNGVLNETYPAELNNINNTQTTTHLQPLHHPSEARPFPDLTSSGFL
TbMetRS inhib: Trypanosoma brucei MetRS inhibition; purified T. brucei MetRS, ATP depletion, Kinase-Glo luminescence; inhibition, % at 11.9 µM; hit rate 0.4% among 360,000; AID 624268;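 active = inhibition above a per-plate cutoff of the control wells' mean inhibition plus 3 SD, cut at about 5.5% in these data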
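Material – parasite MetRS enzyme · Medium – HEPES-MgCl2-KCl buffer plus DTT, spermine, BSA, pyrophosphatase · Reagent – ATP, methionine and E. coli bulk tRNA substrates · Times – 15 min enzyme-compound preincubation, 2 h reaction, 10 min detection, 25 °C · Measured by – luminescence of leftover ATP · Evaluation – percent inhibition relative to median high and low control wells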
Efflux pump inh: inhibitors of Candida antifungal efflux pumps expressed in yeast; S. cerevisiae Candida pump triplex, Nile Red efflux; inhibition, % at 10 µM; hit rate 0.44% among 330,000; AID 485275;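 active = plate passing quality check with inhibition over a set limit, or well fluorescence over plate mean plus 4 SD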;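 note: Nile Red retained in pooled yeast measured as flow cytometry median fluorescence; higher means more Nile Red kept so more efflux inhibition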
SMARCA2 conf: SMARCA2 activation, confirmation screen. shares compounds with SMARCA2 act. MG213 cells, MMTV-luciferase with dexamethasone, luminescence, overnight; MG213 cells expressing E1A, Rb sequestered; DMSO wells 0%, reference activator 100%. activation, % at 9.1 µM. hit rate 30% among 3,500;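 active = activation above its plate's cutoff, the mean activation of tested wells plus 3 SD, cut at about 7.9% in these data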
GAL4-VP16 Luc: GAL4-VP16 reporter activation counter-screen. activation, % at 9.1 µM. AID 686939. shares compounds with SMARCA2 act. hit rate 41% among 3,500. HEK293 GAL4-VP16 pG5luc reporter, luciferase luminescence; scaled: DMSO wells 0%, SAHA wells 100%;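 active = activation above the solvent-only control well mean plus 3 SD, averaged across control plates, cut at about 5.2% in these data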
Numbers stand for hits. The list is not random: actives were taken first. Their share in the collection is about 4.1%.

What do the screens show for `O=C(Nc1ccccc1)c1ccc(NCC2CCCO2)c([N+](=O)[O-])c1` (stereo not drawn)?
SMARCA2 act: 8.8; AHR activator: inactive; TbMetRS inhib: inactive; Efflux pump inh: inactive; SMARCA2 conf: inactive; GAL4-VP16 Luc: inactive

Results for Cc1ccc(C(=O)N/N=C2\CC3CC=CC23)c(C)c1 (stereo not drawn) ?
SMARCA2 act: 8.1; H9c2 TAG inh: inactive; AHR activator: inactive; TbMetRS inhib: inactive; Efflux pump inh: inactive; SMARCA2 conf: inactive; GAL4-VP16 Luc: inactive

Results for C[C@H](O)[C@@H]1CN2CCc3c([nH]c4ccccc34)[C@@H]2C[C@@H]1N(C)CC1CCCCC1 ?
SMARCA2 act: inactive

What do the screens show for `Cc1nc2ccccc2c(=O)n1/N=C/c1ccco1`?
SMARCA2 act: inactive; H9c2 TAG inh: inactive; AHR activator: inactive; TbMetRS inhib: inactive; Efflux pump inh: inactive

What do the screens show for `CCOc1ccccc1C(=O)Nc1ccc(NC(=O)c2ccccc2)cc1`?
SMARCA2 act: inactive; AHR activator: inactive; TbMetRS inhib: inactive; Efflux pump inh: inactive

Results for COc1cc(CNc2cccc3c2S(=O)(=O)N([C@H](C)c2ccccc2)C[C@@H](COCc2ccccc2)O3)cc(OC)c1OC ?
SMARCA2 act: inactive

What do the screens show for `COC(=O)N/N=C/c1cn(Cc2ccc(F)cc2)c2ccccc12`?
SMARCA2 act: inactive; H9c2 TAG inh: inactive; AHR activator: inactive; TbMetRS inhib: inactive; Efflux pump inh: inactive

How did O=C(C1CCCN(S(=O)(=O)c2cccs2)C1)N1CCN(Cc2ccccc2)CC1 (stereo not drawn) do in these assays?
SMARCA2 act: inactive

What do the screens show for `C=C(C)C(=O)OC1(C(F)(F)F)Oc2cc(C)ccc2NC1=O` (stereo not drawn)?
SMARCA2 act: 21; H9c2 TAG inh: inactive; AHR activator: inactive; TbMetRS inhib: inactive; Efflux pump inh: inactive; SMARCA2 conf: inactive; GAL4-VP16 Luc: inactive

Results for Fc1ccc2cnc(-c3ccsc3)cc2c1 ?
SMARCA2 act: inactive

What do the screens show for `COc1ccc(S[C@]2(C(=O)N3CCN(C(C)=O)CC3)CC(=O)N(C(=O)C3CC3)[C@@H]2c2ccc(OC)cc2)cc1`?
SMARCA2 act: inactive

How did CC1=Nn2c(nc3sc4c(c3c2=O)CCCC4)SC1 do in these assays?
SMARCA2 act: 10.1; AHR activator: inactive; TbMetRS inhib: inactive; Efflux pump inh: inactive; SMARCA2 conf: inactive; GAL4-VP16 Luc: inactive

What do the screens show for `COc1ccc(CCNC(=O)CCn2c(=O)c3cccn3c3cccnc32)cc1OC`?
SMARCA2 act: 12.4; AHR activator: inactive; TbMetRS inhib: inactive; Efflux pump inh: inactive; SMARCA2 conf: 7.9; GAL4-VP16 Luc: inactive

What do the screens show for `CCOC(=O)c1ccc(N2Cc3ccccc3C2=N)cc1`?
SMARCA2 act: 12.4; H9c2 TAG inh: inactive; AHR activator: inactive; TbMetRS inhib: inactive; Efflux pump inh: inactive; SMARCA2 conf: 10.7; GAL4-VP16 Luc: inactive

Results for O=C(CC1CCCC1)N1CC[C@H]2[C@H](CCCN2Cc2ccccc2)C1 ?
SMARCA2 act: inactive

What do the screens show for `COc1cccc(/C=N/N2CCOCC2)c1O`?
SMARCA2 act: 10.2; H9c2 TAG inh: inactive; AHR activator: inactive; TbMetRS inhib: inactive; Efflux pump inh: inactive; SMARCA2 conf: inactive; GAL4-VP16 Luc: inactive

What do the screens show for `NC1=C(Br)C(=O)c2ncccc2C1=O`?
SMARCA2 act: inactive; H9c2 TAG inh: inactive; TbMetRS inhib: inactive

Results for c1ccc(Nc2nc3ccccc3o2)cc1 ?
SMARCA2 act: 13.1; AHR activator: inactive; TbMetRS inhib: inactive; Efflux pump inh: inactive; SMARCA2 conf: inactive; GAL4-VP16 Luc: 8.4

What do the screens show for `CC(C)(C)NC(=O)NC(=O)COc1ccccc1C#N`?
SMARCA2 act: 9.7; H9c2 TAG inh: inactive; AHR activator: inactive; TbMetRS inhib: inactive; Efflux pump inh: inactive; SMARCA2 conf: inactive; GAL4-VP16 Luc: 12

How did c1ccc2[nH]c(-c3ccc4c(c3)OCO4)nc2c1 do in these assays?
SMARCA2 act: 8.1; H9c2 TAG inh: inactive; AHR activator: inactive; TbMetRS inhib: inactive; Efflux pump inh: inactive; SMARCA2 conf: 22; GAL4-VP16 Luc: 12

How did COC(=O)C1=C(C)N(Cc2ccccc2C(F)(F)F)C(=NCc2cc(OC)c(OC)c(OC)c2)NC1c1ccc(Cl)cc1 (stereo not drawn) do in these assays?
SMARCA2 act: inactive

Results for O=C(Nc1sc2c(c1C(=O)O)CCCCC2)c1ccco1 ?
SMARCA2 act: inactive; AHR activator: inactive; TbMetRS inhib: inactive; Efflux pump inh: inactive

How did O=C(NCc1ccccc1)[C@@H]1CCCN1C(=O)[C@H]1CCCN1C(=O)c1cccc2ccccc12 do in these assays?
SMARCA2 act: inactive

How did Cc1scc(C(=O)N/N=C/c2ccsc2)c1C do in these assays?
SMARCA2 act: inactive; AHR activator: inactive; TbMetRS inhib: inactive; Efflux pump inh: inactive

How did O=C1CCc2cc(S(=O)(=O)N3CCN(Cc4cccc5c4OCO5)CC3)ccc2N1 do in these assays?
SMARCA2 act: inactive

What do the screens show for `CCOC(=O)C1(C(F)(F)F)N=C(C(F)(F)F)Nc2ccccc21` (stereo not drawn)?
SMARCA2 act: 9.8; AHR activator: inactive; TbMetRS inhib: inactive; Efflux pump inh: inactive; SMARCA2 conf: inactive; GAL4-VP16 Luc: inactive

Results for CCCCc1ccc(NC(=O)COCC)cc1 ?
SMARCA2 act: 8.1; H9c2 TAG inh: inactive; AHR activator: inactive; TbMetRS inhib: inactive; Efflux pump inh: inactive; SMARCA2 conf: inactive; GAL4-VP16 Luc: inactive

Results for CC(=O)CC[C@H]1CC[C@]2(CCCN(C(=O)C3CCCC3)C2)O1 ?
SMARCA2 act: inactive

Results for COc1cccc(-c2ccc(CC[C@H]3O[C@H]4CC[C@@H](CO)O[C@H]4C[C@H]3NS(C)(=O)=O)cc2)c1 ?
SMARCA2 act: inactive

How did CC(=O)Nc1cc(-c2ccc(F)cc2)[nH]n1 do in these assays?
SMARCA2 act: 11; H9c2 TAG inh: inactive; AHR activator: inactive; TbMetRS inhib: inactive; Efflux pump inh: inactive; SMARCA2 conf: inactive; GAL4-VP16 Luc: inactive

Results for COc1ccccc1C(=O)Nc1nc2cc3c(cc2s1)OCO3 ?
SMARCA2 act: inactive; H9c2 TAG inh: inactive; AHR activator: inactive; TbMetRS inhib: inactive; Efflux pump inh: inactive

How did NC(=O)c1nsc(C(=O)N(c2ccccc2)C(C(=O)NCc2ccc(F)cc2)c2ccc(O)cc2)c1N (stereo not drawn) do in these assays?
SMARCA2 act: inactive; AHR activator: inactive; TbMetRS inhib: inactive; Efflux pump inh: inactive
